# Test results taken from the M2OR odorant receptor database.
# Substitutions are numbered along the chain they refer to.
# Assays:
# Details in all cases: stereoisomer not certain
# OR1G1 (Homo sapiens) = molecular target: T1, OR1G1 (Homo sapiens) (UniProt P47890)
# T1 sequence (whole entry): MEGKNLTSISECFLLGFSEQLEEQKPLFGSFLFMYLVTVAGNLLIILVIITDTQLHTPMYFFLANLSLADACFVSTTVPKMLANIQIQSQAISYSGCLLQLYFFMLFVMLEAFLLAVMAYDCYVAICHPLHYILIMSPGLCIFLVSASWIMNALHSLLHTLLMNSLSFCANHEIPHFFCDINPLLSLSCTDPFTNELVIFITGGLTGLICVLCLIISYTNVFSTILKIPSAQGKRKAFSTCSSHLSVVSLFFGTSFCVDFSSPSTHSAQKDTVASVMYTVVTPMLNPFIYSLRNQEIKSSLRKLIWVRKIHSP
# Method in brief: (§1)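 Assay methods differ from source to source, frequently being transient luciferase assays in mammalian cell lines. For each receptor–molecule pair, the label responsive (active) applies when the original authors judged the measured signal statistically different from baseline, and non-responsive (inactive) applies otherwise.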
# OR1F12P (Homo sapiens) = molecular target: T2, OR1F12P (Homo sapiens) (UniProt Q8NHA8)
# T2 sequence (whole entry): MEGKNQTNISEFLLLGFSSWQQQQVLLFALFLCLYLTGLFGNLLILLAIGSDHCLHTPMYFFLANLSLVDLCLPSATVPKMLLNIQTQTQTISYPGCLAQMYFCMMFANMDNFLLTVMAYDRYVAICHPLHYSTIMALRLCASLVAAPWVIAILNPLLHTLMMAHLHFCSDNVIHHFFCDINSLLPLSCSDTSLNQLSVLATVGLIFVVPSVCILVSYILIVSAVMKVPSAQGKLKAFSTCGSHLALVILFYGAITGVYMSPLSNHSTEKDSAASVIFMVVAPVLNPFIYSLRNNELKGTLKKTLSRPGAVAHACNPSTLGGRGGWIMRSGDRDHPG
# Method in brief: as §1
# OR1F1 = system: T3, OR1F1
# T3 sequence (whole entry): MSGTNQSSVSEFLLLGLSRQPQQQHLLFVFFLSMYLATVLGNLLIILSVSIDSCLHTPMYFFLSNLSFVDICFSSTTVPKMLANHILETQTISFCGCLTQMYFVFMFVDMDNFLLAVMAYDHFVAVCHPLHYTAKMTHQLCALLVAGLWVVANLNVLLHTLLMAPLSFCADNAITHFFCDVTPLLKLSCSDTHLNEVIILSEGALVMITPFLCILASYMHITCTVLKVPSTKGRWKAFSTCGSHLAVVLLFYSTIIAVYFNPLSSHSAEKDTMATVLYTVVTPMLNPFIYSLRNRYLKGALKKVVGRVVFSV
# Method in brief: as §1
# OR1I1 (Homo sapiens) = molecular target: T4, OR1I1 (Homo sapiens) (UniProt O60431)
# T4 sequence (whole entry): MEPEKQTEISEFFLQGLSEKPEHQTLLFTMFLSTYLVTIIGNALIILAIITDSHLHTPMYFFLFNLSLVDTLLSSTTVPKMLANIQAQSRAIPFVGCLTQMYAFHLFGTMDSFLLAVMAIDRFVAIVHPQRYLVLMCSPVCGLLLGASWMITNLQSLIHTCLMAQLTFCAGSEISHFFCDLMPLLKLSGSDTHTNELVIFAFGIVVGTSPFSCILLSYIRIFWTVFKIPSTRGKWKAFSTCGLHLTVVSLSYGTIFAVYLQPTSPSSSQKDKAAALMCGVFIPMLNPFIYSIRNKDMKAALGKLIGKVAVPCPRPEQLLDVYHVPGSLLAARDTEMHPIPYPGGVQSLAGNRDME
# Method in brief: as §1
# OR1J1 (Homo sapiens) = molecular target: T5, OR1J1 (Homo sapiens) (UniProt Q8NGS3)
# T5 sequence (whole entry): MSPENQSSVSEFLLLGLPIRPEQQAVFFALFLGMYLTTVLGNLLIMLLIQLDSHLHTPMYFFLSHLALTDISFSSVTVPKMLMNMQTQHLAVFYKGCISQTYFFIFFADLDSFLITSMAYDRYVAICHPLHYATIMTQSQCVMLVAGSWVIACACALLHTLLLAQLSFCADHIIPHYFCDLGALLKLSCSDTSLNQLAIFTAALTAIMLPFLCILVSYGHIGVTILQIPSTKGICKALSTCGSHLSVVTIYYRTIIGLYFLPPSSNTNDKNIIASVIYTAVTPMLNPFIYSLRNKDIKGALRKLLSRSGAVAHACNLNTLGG
# Method in brief: as §1
# OR1J2 (Homo sapiens) = molecular target: T6, OR1J2 (Homo sapiens) (UniProt Q8NGS2)
# T6 sequence (whole entry): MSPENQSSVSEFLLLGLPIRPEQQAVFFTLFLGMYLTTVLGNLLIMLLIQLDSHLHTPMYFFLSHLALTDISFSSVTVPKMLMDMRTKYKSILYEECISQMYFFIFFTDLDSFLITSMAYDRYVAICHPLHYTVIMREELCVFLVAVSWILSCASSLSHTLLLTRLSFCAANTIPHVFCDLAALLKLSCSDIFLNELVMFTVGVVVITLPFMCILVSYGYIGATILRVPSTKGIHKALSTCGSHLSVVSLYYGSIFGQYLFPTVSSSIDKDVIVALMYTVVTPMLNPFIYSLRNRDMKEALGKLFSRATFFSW
# Method in brief: as §1
# OR1J4 (Homo sapiens) = molecular target: T7, OR1J4 (Homo sapiens) (UniProt Q8NGS1)
# T7 sequence (whole entry): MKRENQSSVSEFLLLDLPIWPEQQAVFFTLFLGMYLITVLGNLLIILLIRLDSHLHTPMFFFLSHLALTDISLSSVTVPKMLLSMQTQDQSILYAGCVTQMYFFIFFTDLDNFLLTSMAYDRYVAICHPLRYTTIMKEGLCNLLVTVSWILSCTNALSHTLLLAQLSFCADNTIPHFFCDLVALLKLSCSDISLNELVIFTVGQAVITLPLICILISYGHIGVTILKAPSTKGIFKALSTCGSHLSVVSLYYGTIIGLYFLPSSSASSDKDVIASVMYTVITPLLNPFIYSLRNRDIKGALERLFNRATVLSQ
# Method in brief: as §1
# OR1K1 (Homo sapiens) = molecular target: T8, OR1K1 (Homo sapiens) (UniProt Q8NGR3)
# T8 sequence (whole entry): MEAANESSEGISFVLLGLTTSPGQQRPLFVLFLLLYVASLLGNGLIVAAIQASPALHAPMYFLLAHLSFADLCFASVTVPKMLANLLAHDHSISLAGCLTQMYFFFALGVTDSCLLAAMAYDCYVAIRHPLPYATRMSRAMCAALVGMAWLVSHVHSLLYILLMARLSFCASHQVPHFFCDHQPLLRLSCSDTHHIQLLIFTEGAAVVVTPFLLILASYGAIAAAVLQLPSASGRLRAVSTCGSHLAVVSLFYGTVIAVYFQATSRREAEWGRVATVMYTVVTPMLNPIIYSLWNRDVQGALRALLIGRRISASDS
# Method in brief: as §1
# OR1L1 = system: T9, OR1L1
# T9 sequence (whole entry): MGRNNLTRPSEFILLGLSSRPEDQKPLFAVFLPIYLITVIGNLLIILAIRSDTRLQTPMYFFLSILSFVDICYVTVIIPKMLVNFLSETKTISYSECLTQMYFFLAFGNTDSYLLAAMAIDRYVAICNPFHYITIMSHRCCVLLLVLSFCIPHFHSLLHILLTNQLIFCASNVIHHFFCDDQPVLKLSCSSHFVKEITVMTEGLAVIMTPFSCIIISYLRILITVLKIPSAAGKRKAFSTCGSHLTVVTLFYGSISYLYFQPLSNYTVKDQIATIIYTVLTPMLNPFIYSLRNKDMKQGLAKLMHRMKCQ
# Method in brief: as §1
# OR1L3 (Homo sapiens) = molecular target: T10, OR1L3 (Homo sapiens) (UniProt Q8NH93)
# T10 sequence (whole entry): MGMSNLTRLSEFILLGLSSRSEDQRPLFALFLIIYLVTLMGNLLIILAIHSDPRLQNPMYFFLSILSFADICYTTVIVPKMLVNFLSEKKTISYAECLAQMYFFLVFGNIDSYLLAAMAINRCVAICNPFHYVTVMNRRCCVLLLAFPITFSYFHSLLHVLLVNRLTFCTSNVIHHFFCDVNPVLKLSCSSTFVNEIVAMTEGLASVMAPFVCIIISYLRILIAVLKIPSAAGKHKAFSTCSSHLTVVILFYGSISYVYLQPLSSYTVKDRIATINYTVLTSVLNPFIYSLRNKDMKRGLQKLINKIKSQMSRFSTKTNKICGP
# Method in brief: as §1
# OR1L4 (Homo sapiens) = molecular target: T11, OR1L4 (Homo sapiens) (UniProt Q8NGR5)
# T11 sequence (whole entry): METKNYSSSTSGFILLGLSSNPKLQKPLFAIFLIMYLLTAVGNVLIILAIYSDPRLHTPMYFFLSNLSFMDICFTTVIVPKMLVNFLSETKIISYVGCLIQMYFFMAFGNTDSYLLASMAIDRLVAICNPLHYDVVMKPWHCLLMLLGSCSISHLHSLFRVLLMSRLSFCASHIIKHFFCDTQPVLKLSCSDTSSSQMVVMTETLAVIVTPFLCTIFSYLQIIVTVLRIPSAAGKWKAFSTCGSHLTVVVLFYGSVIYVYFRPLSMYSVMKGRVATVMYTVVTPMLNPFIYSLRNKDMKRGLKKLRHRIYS
# Method in brief: as §1
# OR1L4 = system: T12, OR1L4
# T12 sequence (whole entry): T11 sequence (whole entry) with G234R
# Method in brief: as §1
# OR1L6 = system: T13, OR1L6
# T13 sequence (whole entry): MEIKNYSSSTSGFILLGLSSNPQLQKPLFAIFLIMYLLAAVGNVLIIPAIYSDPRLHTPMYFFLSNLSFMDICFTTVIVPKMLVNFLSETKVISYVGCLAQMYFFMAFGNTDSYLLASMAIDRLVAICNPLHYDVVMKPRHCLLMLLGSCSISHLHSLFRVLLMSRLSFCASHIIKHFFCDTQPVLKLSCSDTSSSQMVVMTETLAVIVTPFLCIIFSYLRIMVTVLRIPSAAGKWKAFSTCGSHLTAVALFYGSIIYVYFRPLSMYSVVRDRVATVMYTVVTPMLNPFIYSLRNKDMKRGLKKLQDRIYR
# Method in brief: as §1
# OR1L8 (Homo sapiens) = molecular target: T14, OR1L8 (Homo sapiens) (UniProt Q8NGR8)
# T14 sequence (whole entry): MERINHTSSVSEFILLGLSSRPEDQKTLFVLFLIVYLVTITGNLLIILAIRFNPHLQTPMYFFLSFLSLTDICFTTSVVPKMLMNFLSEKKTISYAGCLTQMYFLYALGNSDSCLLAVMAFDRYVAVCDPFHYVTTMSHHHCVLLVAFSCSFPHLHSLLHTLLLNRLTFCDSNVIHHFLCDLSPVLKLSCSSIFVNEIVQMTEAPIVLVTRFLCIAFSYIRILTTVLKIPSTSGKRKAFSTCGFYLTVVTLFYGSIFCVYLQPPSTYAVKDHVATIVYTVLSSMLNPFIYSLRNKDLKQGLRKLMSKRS
# Method in brief: as §1
# OR1L8 T27P R211P = system: T15, OR1L8 T27P R211P
# T15 sequence (whole entry): T14 sequence (whole entry) with T27P, R211P
# Method in brief: as §1
# OR1M1 (Homo sapiens) = molecular target: T16, OR1M1 (Homo sapiens) (UniProt Q8NGA1)
# T16 sequence (whole entry): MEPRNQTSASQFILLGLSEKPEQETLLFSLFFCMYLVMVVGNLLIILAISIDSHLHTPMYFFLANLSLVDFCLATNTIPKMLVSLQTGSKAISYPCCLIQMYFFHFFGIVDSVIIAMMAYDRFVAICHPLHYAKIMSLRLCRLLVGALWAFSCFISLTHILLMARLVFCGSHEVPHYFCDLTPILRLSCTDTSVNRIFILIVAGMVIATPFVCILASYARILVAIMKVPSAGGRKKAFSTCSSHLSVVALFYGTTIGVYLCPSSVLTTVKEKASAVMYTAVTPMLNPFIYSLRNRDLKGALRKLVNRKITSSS
# Method in brief: as §1
# OR1N1 (Homo sapiens) = molecular target: T17, OR1N1 (Homo sapiens) (UniProt Q8NGS0)
# T17 sequence (whole entry): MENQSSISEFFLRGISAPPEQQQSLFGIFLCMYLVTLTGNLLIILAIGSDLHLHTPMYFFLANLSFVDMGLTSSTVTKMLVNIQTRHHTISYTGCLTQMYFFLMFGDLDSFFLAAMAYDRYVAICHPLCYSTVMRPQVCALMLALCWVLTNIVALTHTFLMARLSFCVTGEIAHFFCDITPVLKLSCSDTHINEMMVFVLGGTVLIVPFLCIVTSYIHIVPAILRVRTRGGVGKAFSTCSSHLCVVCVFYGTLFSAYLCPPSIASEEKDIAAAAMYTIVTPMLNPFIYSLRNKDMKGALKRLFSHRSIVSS
# Method in brief: as §1
# OR1N2 W37R = system: T18, OR1N2 W37R
# T18 sequence (whole entry): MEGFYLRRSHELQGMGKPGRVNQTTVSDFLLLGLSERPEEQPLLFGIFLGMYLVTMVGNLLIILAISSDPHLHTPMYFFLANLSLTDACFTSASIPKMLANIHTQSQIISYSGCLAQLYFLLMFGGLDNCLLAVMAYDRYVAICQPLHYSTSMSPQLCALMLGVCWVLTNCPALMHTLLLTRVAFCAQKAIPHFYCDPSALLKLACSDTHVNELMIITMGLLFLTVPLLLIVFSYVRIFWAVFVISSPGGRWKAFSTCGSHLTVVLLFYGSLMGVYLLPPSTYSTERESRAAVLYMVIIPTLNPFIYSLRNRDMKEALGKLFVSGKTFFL
# Method in brief: as §1
SMILES,odorant receptor agonist call (OR1G1 (Homo sapiens)),odorant receptor agonist call (OR1F12P (Homo sapiens)),odorant receptor agonist call (OR1F1),odorant receptor agonist call (OR1I1 (Homo sapiens)),odorant receptor agonist call (OR1J1 (Homo sapiens)),odorant receptor agonist call (OR1J2 (Homo sapiens)),odorant receptor agonist call (OR1J4 (Homo sapiens)),odorant receptor agonist call (OR1K1 (Homo sapiens)),odorant receptor agonist call (OR1L1),odorant receptor agonist call (OR1L3 (Homo sapiens)),odorant receptor agonist call (OR1L4 (Homo sapiens)),odorant receptor agonist call (OR1L4),odorant receptor agonist call (OR1L6),odorant receptor agonist call (OR1L8 (Homo sapiens)),odorant receptor agonist call (OR1L8 T27P R211P),odorant receptor agonist call (OR1M1 (Homo sapiens)),odorant receptor agonist call (OR1N1 (Homo sapiens)),odorant receptor agonist call (OR1N2 W37R)
CCCCCCCCC(=O)OC,active,–,–,–,–,–,–,–,–,–,–,–,–,–,–,–,–,–
CC1=NC(C)C(C)S1 (centres undefined),inactive,inactive,inactive,inactive,inactive,inactive,inactive,inactive,inactive,inactive,inactive,inactive,inactive,inactive,inactive,inactive,inactive,inactive
